{"data": "Results from different studies", "CHEK1": "Serine/threonine-protein kinase Chk1 (CHEK1, Homo sapiens, UniProt O14757)", "HDAC5": "Histone deacetylase 5 (HDAC5, Homo sapiens, UniProt Q9UQL6)", "PPARG": "Peroxisome proliferator-activated receptor gamma (PPARG, Homo sapiens, UniProt P37231)", "GLP1R": "Glucagon-like peptide 1 receptor (GLP1R, Homo sapiens, UniProt P43220)"}
{"Structure (SMILES)": "Cc1cnc(-c2ccc(-c3ccc(NC(=O)Nc4c(F)cc(F)cc4F)cc3F)c3c2C(=O)NC3)[nH]1", "target": "Discoidin domain-containing receptor 2 (DDR2, Homo sapiens, UniProt Q16832)", "assay": "binding, competition with immobilised ligand", "endpoint": "Kd", "value": "3 nM"}
{"Structure (SMILES)": "CCCCCCCCCCCCCCCCC#CC(=O)O", "target": "DNA topoisomerase 1 (TOP1, Homo sapiens, UniProt P11387)", "assay": "enzyme activity, inhibitor", "endpoint": "EC50", "value": "20500 nM"}
{"Structure (SMILES)": "COc1cc(NC(=O)CCCCCCC(=O)O)c(Cl)cc1NC(=O)Nc1cnc(C#N)cn1", "target": "CHEK1", "assay": "enzyme activity, inhibitor", "endpoint": "IC50", "value": "57.9 nM"}
{"Structure (SMILES)": "O=C(CCCCCCC(=O)Nc1ccc([C@H]2O[C@@H](CSc3nc(-c4ccccc4)c(-c4ccccc4)o3)C[C@@H](c3ccc(CO)cc3)O2)cc1)NO", "target": "HDAC5", "assay": "cell-free assay", "endpoint": "Kd", "value": "> 30200 nM"}
{"Structure (SMILES)": "CCOC(=O)CCCCCOc1ccc(Cl)cc1NC(=O)Nc1cnc(C#N)cn1", "target": "CHEK1", "assay": "enzyme activity, inhibitor", "endpoint": "IC50", "value": "380 nM"}
{"Structure (SMILES)": "CC(C)(Oc1ccc(CCNC(=O)c2ccc(Cl)cc2)cc1)C(=O)O", "target": "PPARG", "assay": "binding, ITC", "endpoint": "Kd", "value": "30300 nM"}
{"Structure (SMILES)": "COC(=O)Cc1ccc2c(c1)NC(=O)c1cc(C)c(-c3ccc([N+](=O)[O-])c(OC)c3)cc1N2", "target": "CHEK1", "assay": "enzyme activity, inhibitor", "endpoint": "IC50", "value": "49.4 nM"}
{"Structure (SMILES)": "CCn1cncc1Cn1c(CN2CCC(c3cccc(OCc4ccc(F)cc4F)n3)CC2)nc2ccc(C(=O)O)cc21", "target": "Glucagon-like peptide 1 receptor (GLP1R, Homo sapiens, UniProt P43220, L260F)", "assay": "cAMP, agonist, TR-FRET", "endpoint": "EC50", "value": "0.09 nM"}
{"Structure (SMILES)": "CCN(CC)Cc1ccc2cc(COC(=O)Nc3ccc(C(=O)NO)cc3)ccc2c1", "target": "HDAC5", "assay": "cell-free assay", "endpoint": "Kd", "value": "> 30200 nM"}
{"Structure (SMILES)": "CC[C@H](C)[C@H](NC(=O)[C@H](Cc1ccccc1)NC(=O)[C@H](CCC(=O)O)NC(=O)[C@H](CCCCN)NC(=O)[C@H](C)NC(=O)[C@H](C)NC(=O)[C@H](CCC(N)=O)NC(=O)CNC(=O)[C@H](CCC(=O)O)NC(=O)[C@H](CC(C)C)NC(=O)[C@H](Cc1ccc(O)cc1)NC(=O)[C@H](CO)NC(=O)[C@H](CO)NC(=O)[C@@H](NC(=O)[C@H](CC(=O)O)NC(=O)[C@H](CO)NC(=O)[C@@H](NC(=O)[C@H](Cc1ccccc1)NC(=O)[C@@H](NC(=O)CNC(=O)[C@H](CCC(=O)O)NC(=O)[C@H](C)NC(=O)[C@H](Cc1c[nH]cn1)NC[C@H](C)N)[C@@H](C)O)[C@@H](C)O)C(C)C)C(=O)N[C@@H](C)C(=O)N[C@@H](Cc1c[nH]c2ccccc12)C(=O)N[C@@H](CC(C)C)C(=O)N[C@H](C(=O)N[C@@H](CCCCN)C(=O)NCC(=O)N[C@@H](CCCNC(=N)N)C(N)=O)C(C)C", "target": "GLP1R", "assay": "reporter gene, agonist, luciferase", "endpoint": "EC50", "value": "0.00251 nM"}
{"Structure (SMILES)": "CC[C@H](C)[C@H](NC(=O)[C@H](CC(=O)O)NC(=O)[C@H](CO)NC(=O)[C@@H](NC(=O)[C@H](Cc1ccccc1)NC(=O)[C@@H](NC(=O)CNC(=O)[C@H](CC(=O)O)NC(=O)[C@H](C)NC(=O)[C@@H](N)Cc1c[nH]cn1)[C@@H](C)O)[C@@H](C)O)C(=O)N[C@@H](CC(N)=O)C(=O)N[C@@H](CCCCN)C(=O)N[C@H](C(=O)N[C@@H](CC(C)C)C(=O)N[C@@H](CC(=O)O)C(=O)N[C@@H](CC(=O)O)C(=O)N[C@@H](CCSC)C(=O)N[C@@H](C)C(=O)N[C@@H](C)C(=O)N[C@@H](CCCCN)C(=O)N[C@@H](CCC(=O)O)C(=O)N[C@@H](Cc1ccccc1)C(=O)N[C@@H](CC(C)C)C(=O)N[C@@H](CCCCN)C(=O)N[C@@H](Cc1c[nH]c2ccccc12)C(=O)N[C@@H](CC(C)C)C(=O)N[C@H](C(=O)N[C@@H](CC(N)=O)C(=O)N[C@H](C(=O)N[C@@H](CCCCN)C(=O)N[C@H](C(=O)N[C@H](C(=O)N[C@@H](CCC(N)=O)C(=O)O)[C@@H](C)O)C(C)C)[C@@H](C)O)[C@@H](C)CC)[C@@H](C)CC", "target": "GLP1R", "assay": "reporter gene, agonist, luciferase", "endpoint": "EC50", "value": "2.79 nM"}
{"Structure (SMILES)": "COc1cc(-c2ccc3c(c2)Nc2ccc(OCCN4CCOCC4)cc2NC3=O)ccc1[N+](=O)[O-]", "target": "CHEK1", "assay": "enzyme activity, inhibitor", "endpoint": "IC50", "value": "24.5 nM"}
{"Structure (SMILES)": "CSCC[C@H](NC(=O)[C@H](CCC(=O)O)NC(=O)[C@@H]1CCCN1C(=O)[C@@H](NC(=O)[C@@H]1CCCN1)[C@@H](C)O)C(=O)N[C@@H](CCCNC(=N)N)C(=O)N[C@@H](CCC(=O)O)C(=O)N[C@@H](CCCCN)C(=O)N[C@@H](CC(C)C)C(=O)N[C@H]1CSSC[C@@H]2NC(=O)[C@@H](NC(=O)[C@H](Cc3ccc(O)cc3)NC(=O)[C@H](CCCNC(=N)N)NC(=O)[C@H](C)NC(=O)[C@@H]3CCCN3C(=O)[C@H](CC(N)=O)NC(=O)[C@@H](NC(=O)[C@H](C)NC(=O)[C@H](C)NC(=O)[C@H](C)N)[C@@H](C)O)CSSC[C@H](NC(=O)CNC(=O)[C@H](CO)NC(=O)[C@H](CC(C)C)NC2=O)C(=O)N[C@@H]([C@@H](C)O)C(=O)N[C@@H](CCC(N)=O)C(=O)N[C@@H](CCC(N)=O)C(=O)N[C@@H](CC(=O)O)C(=O)N[C@@H](CC(C)C)C(=O)N[C@@H](CC(C)C)C(=O)N[C@@H]([C@@H](C)O)C(=O)N[C@@H](CC(C)C)C(=O)N[C@H](C(=O)N2CCC[C@H]2C(=O)N[C@@H](Cc2ccc(O)cc2)C(=O)O)CSSC[C@@H](C(=O)NCC(=O)NCC(=O)N2CCC[C@H]2C(=O)N[C@@H](CCCNC(=N)N)C(=O)N[C@@H](Cc2c[nH]c3ccccc23)C(=O)N[C@@H](CO)C(=O)N[C@H](C(=O)N[C@@H](CCC(=O)O)C(=O)N[C@@H](C)C(=O)O)[C@@H](C)O)NC(=O)[C@H](C(C)C)NC(=O)[C@H](CCCNC(=N)N)NC(=O)[C@H](C(C)C)NC(=O)[C@H](CC(C)C)NC(=O)[C@H](C)NC(=O)[C@H](CCCNC(=N)N)NC(=O)[C@H](C(C)C)NC(=O)[C@H](Cc2ccccc2)NC(=O)[C@H](Cc2c[nH]cn2)NC(=O)[C@H](Cc2c[nH]cn2)NC(=O)CNC1=O", "target": "Relaxin receptor 2 (RXFP2, Homo sapiens, UniProt Q8WXD0)", "assay": "cAMP, agonist", "endpoint": "EC50", "value": "0.0166 nM"}
{"Structure (SMILES)": "OCc1ccc2c(c1)-c1n[nH]c(-c3ccc(-c4ccc(O)cc4)cc3)c1C2", "target": "CHEK1", "assay": "enzyme activity, inhibitor", "endpoint": "IC50", "value": "4.4 nM"}
{"Structure (SMILES)": "Cc1noc(C)c1-c1ccc(-c2nc3cnccn3c2NC(C)(C)C)cc1", "target": "Bromodomain and PHD finger-containing protein 3 (BRPF3, Homo sapiens, UniProt Q9ULD4)", "assay": "cell-free assay, competition with immobilised ligand", "endpoint": "Kd", "value": "40000 nM"}
{"Structure (SMILES)": "CC1(C)C=Cc2c(ccc3c2OC[C@@H](c2ccc(O)cc2O)C3)O1", "target": "PPARG", "assay": "binding, ITC", "endpoint": "Kd", "value": "14600 nM"}
{"Structure (SMILES)": "CC(=O)c1cc([N+](=O)[O-])c(Sc2cccc(Cl)c2Cl)s1", "target": "Caspase-3 (CASP3, Homo sapiens, UniProt P42574)", "assay": "enzyme activity, inhibitor", "endpoint": "EC50", "value": "> 50000 nM"}
